Publication PMC3880594 (Journal of medicinal chemistry, 2013)

Tests used:
[1] = system: Bcl-2, Bax, NF-κB (p65), PARP, caspase-3 in MDA-MB-231 cells; test: Western blot of apoptosis related proteins; type: cell-based, human; conditions: 48 h; 10 and 19 at 2.5-10 μM, 1 at 10-30 μM
How it was run: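 MDA-MB-231 cells exposed to test compound or DMSO for 48 h, then lysed; protein measured by Bradford against BSA. 30 μg per lane resolved by SDS-PAGE and blotted to PVDF, blocked in 5% non-fat milk. Primary antibodies overnight: Bcl-2 1:200, Bax 1:1000, PARP 1:10000, NF-κB 1:2000, caspase-3 1:1000, β-actin 1:20000. Secondary antibody applied, then ECL detection.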

[2] = system: MCF-7/ADR cells (adriamycin-resistant MCF-7 clone); test: Growth inhibition of drug-resistant breast cancer cells; type: cell-based, human; conditions: concentrations from 1 μM to 10 μM, 48 h
[3] = system: MDA-MB-231, a TNBC cell line; conditions: same dose range effective for MCF-7 cells; ref 9a; cited from earlier work
[4] = system: MCF-7 (ER-positive) breast cancer cells; test: MTT antiproliferation assay, MCF-7; type: cell-based, human; conditions: MCF-7 and MDA-MB-231 cells
How it was run: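 Human breast cancer lines MCF-7 (ER-positive) and MDA-MB-231 (triple-negative) were used, with oridonin tested alongside. MTT antiproliferation read-out: after the MTT step, solution replaced by DMSO, OD at 550 nm after 10 min. Each concentration in quadruplicate wells. IC50 by curve fitting. Mean ± SE of three independent experiments.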

MDA-MB-231 cells [5] = test: Colony formation assay; type: cell-based, human; conditions: 0.625-10 μM, two weeks
How it was run: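 MDA-MB-231 cells seeded at 800 cells/well in regular medium; after 24 h, test compound (0.625, 1.25, 2.5, 5 or 10 μM) or DMSO vehicle added. Drug-containing medium renewed every 72 h for two weeks. Wells stained with 0.01% crystal violet for 10 min, PBS-washed and dried, then whole-well density quantified digitally. Triplicate; one-way ANOVA, SD shown.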

MDA-MB-231 cells [6] = test: Cell apoptosis assay; type: cell-based, human; conditions: MDA-MB-231 cells, 1.0, 5.0, 10 μM, 24 h
[7] = system: MDA-MB-231 xenograft tumors; test: MDA-MB-231 xenograft tumor model; type: in vivo; conditions: 5 mg/kg i.p., nude mice
[8] = system: HMEC (human normal mammary epithelial cells); test: Growth inhibition of normal human mammary epithelial cells; type: cell-based; conditions: 10 μM, 24 h; p < 0.05

Structure (SMILES)	Bax protein level [1]	Bcl-2 protein level [1]	NF-κB (p65) protein expression [1]	PARP cleavage (116 kDa to 25 kDa) [1]	caspase-3 activation [1]	growth inhibitory activity on MCF-7/ADR cells [2]	growth of MDA-MB-231 [3]	antiproliferative activities (in words) [4]	inhibition of colony formation (MDA-MB-231 cells [5])	induction of apoptosis (MDA-MB-231 cells [6])	tolerability / body weight [7]	toxicity to HMEC compared with oridonin [8]
C=C1C(=O)[C@]23[C@H](O)[C@H]1CC[C@H]2[C@@]12CO[C@]3(O)[C@@H](O)[C@@H]1C(C)(C)CC[C@@H]2O [Compound 1, Oridonin, reference compound]	up-regulation	down-regulation	down-regulation	up-regulation of Bax and cleaved PARP	did not activate caspase-3 cleavage	no growth inhibitory activity	failed to reduce the growth					
C=C1C(=O)[C@@]23C(=O)[C@@H](O)[C@@H]4C(C)(C)[C@@H]5OC[C@]4(C(=O)/C5=C\O)[C@@H]2CC[C@@H]1[C@H]3O [Compound 14, (3S,4aR,5S,6aR,9S,11aS,11bS,14R,Z)-5,14-dihydroxy-2-(hydroxymethylene)-4,4-dimethyl-8-methyleneoctahydro-1H-3,11b-(epoxymethano)-6a,9-methanocyclohepta[a]naphthalene-1,6,7(2H,8H)-trione]								no obvious antiproliferative activities				
C=C1C(=O)[C@@]23[C@@H]4OC(C)(C)O[C@]25OC[C@]2(C(=O)C(C=O)=CC(C)(C)[C@H]2[C@@H]5O)[C@@H]3CC[C@@H]14 [Compound 10, (3S,3aR,3a^1R,6aR,7S,7aR,11aS,11bS)-7-hydroxy-5,5,8,8-tetramethyl-15-methylene-11,14-dioxo-2,3,3a,7,7a,8,11,11b-octahydro-1H-6a,11a-(epoxymethano)-3,3a^1-ethanophenanthro[1,10-de][1,3]dioxine-10-carbaldehyde]	up-regulation	down-regulation	significant decrease	triggered PARP cleavage	activated caspase-3 in a dose-dependent manner				inhibit the colony formation	significant effects to induce apoptosis of MDA-MB-231 cells in a dose-dependent manner		
C=C1C(=O)[C@@]23[C@@H]4OC(C)(C)O[C@]25OC[C@]2(C=CC(=O)C(C)(C)[C@H]2[C@@H]5O)[C@@H]3CC[C@@H]14 [Compound 19, (3S,3aR,3a^1R,6aR,7S,7aS,11aR,11bS)-7-hydroxy-5,5,8,8-tetramethyl-15-methylene-3,3a,7,7a,8,11b-hexahydro-1H-6a,11a-(epoxymethano)-3,3a^1-ethanophenanthro[1,10-de][1,3]dioxine-9,14(2H)-dione]	up-regulation	down-regulation	significant decrease	triggered PARP cleavage	activated caspase-3 in a dose-dependent manner				significantly blocked the colony formation of MDA-MB-231 cells at a submicromolar concentration	significant effects to induce apoptosis of MDA-MB-231 cells in a dose-dependent manner	no significant loss of body weight	lower toxicity at 10 μM than oridonin
C=C1C(=O)[C@@]23C(=O)[C@@H](O)[C@@H]4C(C)(C)[C@@H]5OC[C@]4(C(=O)/C5=C/OC)[C@@H]2CC[C@@H]1[C@H]3O [Compound 13, (3S,4aR,5S,6aR,9S,11aS,11bS,14R,E)-5,14-dihydroxy-2-(methoxymethylene)-4,4-dimethyl-8-methyleneoctahydro-1H-3,11b-(epoxymethano)-6a,9-methanocyclohepta[a]naphthalene-1,6,7(2H,8H)-trione]								no obvious antiproliferative activities				
